Source: ChEMBL document CHEMBL2057105, “Effect of substitution at N″-position of N'-hydroxy-N-amino guanidines on tumor cell growth” (Bioorg Med Chem Lett, 2012)
pIC50: −log10 of the molar value.

test system: HL-60; assay: Cytotoxicity against human HL60 cells after 72 hrs by trypan blue assay; type: functional, cell-based; conditions: HL-60, 72 h
In short: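 HL-60 cells in log phase, grown in RPMI 1640 with 10% heat-inactivated FCS, 1% L-glutamine and 1% penicillin–streptomycin (37 °C, 5% CO₂), seeded at 0.1 × 10^6/mL in flasks and exposed to increasing compound concentrations for 72 h at 37 °C. Viable cells counted electronically after trypan blue staining; IC50 as 50% growth inhibition; means SD of at least three experiments.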

Structure (SMILES) | pIC50
C/N=C(/NO)N/N=C/c1c2ccccc2cc2ccccc12 | 4.48
CC/N=C(/NO)N/N=C/c1c2ccccc2cc2ccccc12 | 4.65
CCC/N=C(/NO)N/N=C/c1c2ccccc2cc2ccccc12 | 4.60
CC(C)/N=C(/NO)N/N=C/c1c2ccccc2cc2ccccc12 | 4.53
ON/C(=N\C1CCCCC1)N/N=C/c1c2ccccc2cc2ccccc12 | 4.68
ON/C(=N\Cc1ccccc1)N/N=C/c1c2ccccc2cc2ccccc12 | 4.71
ON/C(=N\CCc1ccccc1)N/N=C/c1c2ccccc2cc2ccccc12 | 4.71
CCCC/N=C(\NO)N/N=C/c1c2ccccc2cc2ccccc12 | 4.68
CC(=O)N/C(=N/O)N/N=C/c1c2ccccc2cc2ccccc12 | 4.70
O=C(N/C(=N/O)N/N=C/c1c2ccccc2cc2ccccc12)c1ccc([N+](=O)[O-])cc1 | 5.00
O=C(N/C(=N/O)N/N=C/c1c2ccccc2cc2ccccc12)c1cc([N+](=O)[O-])cc([N+](=O)[O-])c1 | 5.10
